Measurements of several laboratories.
Lines come from different studies, so protocols differ.
CYP3A4: Cytochrome P450 3A4 (CYP3A4, Homo sapiens, UniProt P08684)
SLCO1B1: Solute carrier organic anion transporter family member 1B1 (SLCO1B1, Homo sapiens, UniProt Q9Y6L6)
CYP1A2: Cytochrome P450 1A2 (CYP1A2, Homo sapiens, UniProt P05177)

NC(=O)C1CCN(C(=O)c2ccc(NCc3cnc4nc(N)nc(N)c4n3)cc2)CC1  inhibition (CYP3A4; enzyme activity, inhibitor, luciferase; 10 µM): -4.54%
C=CC(=O)Nc1cc(Nc2nccc(Nc3cc(Cl)c(F)cc3C(C)(C)O)n2)c(OC)cc1N1CC[C@@H](N(C)C)C1  IC50 (CYP3A4; enzyme activity, inhibitor; human, liver microsomes): 18.2 µM
C[C@H]1C[C@H]2[C@@H]3CCC4=CC(=O)C=C[C@]4(C)[C@@]3(Cl)[C@@H](O)C[C@]2(C)[C@@]1(O)C(=O)CO  IC50 (SLCO1B1; transporter uptake, inhibitor): 6.7 µM
CCCOC(=O)C1CCN(C(=O)c2ccc(N(C)Cc3cnc4nc(N)nc(N)c4n3)cc2)CC1  inhibition (CYP3A4; enzyme activity, inhibitor, luciferase; 10 µM): -10.1%
O=C(Nc1c2c(cc3c1CCC3)CCC2)NS(=O)(=O)/C=C/c1nccs1  inhibition (CYP1A2; enzyme activity, inhibitor; human, liver microsomes; 2 µM, pH 7.4): 14.6%
CC(C)(C)OC(=O)N[C@H](CSCCC(=O)NCc1cccnc1)Cc1ccccc1  ΔTm (CYP3A4; thermal stability): -1 °C
COC(=O)C1CCN(C(=O)c2cccc(NCc3cnc4nc(N)nc(N)c4n3)c2)CC1  inhibition (CYP3A4; enzyme activity, inhibitor, luciferase; 10 µM): -19.5%
CN(CCC(=O)O)C(=O)c1ccc2c(c1)CC[C@@H]1[C@@H]2CC[C@]2(C)C(c3cncc(F)c3)=CC[C@@H]12  IC50 (SLCO1B1; transporter uptake, inhibitor): 3.1 µM
CN(C(=O)n1cnc(-c2ccc[n+]([O-])c2)c1)C1CCCCC1  inhibition (SLCO1B1; transporter uptake, inhibitor; HEK293; 10 µg/mL): ~20%
CC(C)(C)OC(=O)NCCCCCC(=O)NCc1cccnc1  ΔTm (CYP3A4; thermal stability): -0.2 °C
Nc1ccc(S(=O)(=O)Nc2ccnn2-c2ccccc2)cc1  inhibition (CYP1A2; enzyme activity, inhibitor; human, liver microsomes; 10 µM): -9%
